Experiment [1] has as its system HEL. As to the kind of experiment: Inhibition of cell proliferation expressed as CC50. The format is functional, Homo sapiens.
Experiment [2] concerns Human betaherpesvirus 5. Nature of the experiment: Anti CMV (Cytomegalovirus- virus) activity against AD-169 strain in HEL cells. It is filed as functional, organism-based. Particulars: Human betaherpesvirus 5, HEL. Put shortly:
(§1)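 Run in human embryonic lung (HEL) cells. The value is the 50% virus-inhibitory concentration, given in µg/mL.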

Experiment [3] concerns Cytomegalovirus. Nature of the experiment: Anti CMV (Cytomegalovirus- virus) activity against Davis strain in HEL cells. It is filed as functional, organism-based. Conditions: Human betaherpesvirus 5, HEL. The method, boiled down:
as §1

Experiment [4] relates to Human alphaherpesvirus 3. As to the kind of experiment: Anti-VZV activity against OKA strain TK+ in HEL cells. It is filed as functional, organism-based. Particulars: Human alphaherpesvirus 3, oka.
In experiment [5] the test system is Human alphaherpesvirus 3. As to the kind of experiment: Anti-VZV activity against YS TK+ in HEL cells. It is filed as functional, organism-based. Conditions: Human alphaherpesvirus 3, HEL.
For experiment [6], the system named is Human alphaherpesvirus 3. As to the kind of experiment: Anti-VZV activity against YS/R TK- in HEL cells. The format is functional, organism-based. Particulars: Human alphaherpesvirus 3, ys-r.
For experiment [7], the system named is Human alphaherpesvirus 3. As to the kind of experiment: Anti-VZV activity against 07/1 TK- in HEL cells. Particulars: Human alphaherpesvirus 3, HEL. It is filed as functional, organism-based.
Experiment [8] can be described thus: Ratio of Cytotoxicity concentration to that of virus-inhibitory concentration. The format is functional. Put shortly:
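Selectivity index is the 50% cytotoxic concentration in HEL cells divided by the 50% inhibitory concentration against CMV strain AD-169 in HEL cells.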

The subject of experiment [9] is HEL. Nature of the experiment: The compound was tested for Anti-VZV activity against YS strain TK+ in HEL cells. It is filed as functional, cell-based. Conditions: Homo sapiens. Put shortly: as §1
Experiment [10] deals with HEL. As to the kind of experiment: The compound was tested for Anti-VZV activity against YS/R strain TK- in HEL cells. Conditions: Homo sapiens. The format is functional, cell-based. The method, boiled down:
as §1

Experiment [11] relates to HEL. Nature of the experiment: The compound was tested for inhibition of cell proliferation in Human Embryonic Lung (HEL) Cells. The format is functional.
Experiment [12] is described as follows: Ratio of 50% cytotoxic concentration to 50% virus-inhibitory concentration [the latter based on the 50% inhibitory concentration for CMV (AD-169 strain). It is filed as functional.
Experiment [13] has as its system HEL. As to the kind of experiment: The compound was tested for Anti-VZV activity against 07/1 strain TK- in HEL cells. The format is functional, cell-based. Particulars: Homo sapiens. The method, boiled down:
as §1

Values after ≈ are worked out from the molar mass of the structure shown.

Turning to `Nc1nc2c(ncn2COC(CO)CO)c(=O)[nH]1` [GANCICLOVIR], the CC in [1] was greater than 100 µg/mL. The IC50 in experiment [2] and in experiment [3] was 0.5 µg/mL (≈ 1.96 µM) each time.
As for `Cc1cc(Br)cn2c(CSCc3ccccc3)cnc12`, the IC50 turned out to be 5.5 µg/mL (≈ 15.8 µM) in experiment [4]; 7 µg/mL (≈ 20.2 µM) in [5]; 0.86 µg/mL (≈ 2.48 µM) in experiment [6]; 1.4 µg/mL (≈ 4.03 µM) in experiment [7]; 0.12 µg/mL (≈ 0.346 µM) in [2]; 0.12 µg/mL (≈ 0.346 µM) in [3]. The compound further returned a CC in experiment [1] greater than 50 µg/mL. Besides, the Selectivity index in experiment [8] is recorded as greater than 417.
For the compound `Cc1ccn2c(CSCc3ccc(Cl)cc3)cnc2c1`, the IC50 in experiment [4] was 2 µg/mL (≈ 6.6 µM); in experiment [5], greater than 5 µg/mL; in [6], greater than 5 µg/mL; in [7] it was greater than 5 µg/mL; in experiment [2] it was 1.2 µg/mL (≈ 3.96 µM); in [3], 1.6 µg/mL (≈ 5.28 µM). Further, the CC in experiment [1] was 19 µg/mL. For the same compound, the Selectivity index in [8] is given as 16.
Take `O=c1[nH]c(=O)n([C@H]2C[C@H](O)[C@@H](CO)O2)cc1/C=C/Br` [BRIVUDINE]: the IC50 in [4] was 0.0009 µg/mL (≈ 0.0027 µM); in [5], 0.002 µg/mL (≈ 0.006 µM); in experiment [6], greater than 20 µg/mL; in experiment [7] it was greater than 50 µg/mL. Further, the CC in experiment [1] was greater than 50 µg/mL.
Turning to `Cc1ccn2c(CSCCc3ccccc3)cnc2c1`, the IC50 in experiment [4] was determined as 0.2 µg/mL (≈ 0.708 µM); in [5] it was 0.5 µg/mL (≈ 1.77 µM); in experiment [6] it was 0.66 µg/mL (≈ 2.34 µM); in experiment [7] it was 0.95 µg/mL (≈ 3.36 µM); in experiment [2] it was 0.33 µg/mL (≈ 1.17 µM); in [3], 0.35 µg/mL (≈ 1.24 µM). This compound also yielded a CC in [1] greater than 50 µg/mL. In addition, the Selectivity index in experiment [8] is listed as greater than 151.
In the case of `Cc1ccn2c(CSCc3ccccc3)c(-c3ccccc3)nc2c1`, the IC50 in experiment [4] is greater than 20 µg/mL; in experiment [5] it was greater than 20 µg/mL; in experiment [6] it was greater than 50 µg/mL; in [7], greater than 50 µg/mL; in experiment [2], greater than 20 µg/mL; in experiment [3] it was greater than 20 µg/mL. Further, the CC in experiment [1] is greater than 50 µg/mL.
Consider `Cc1cc(Br)c2ncc(CSCc3ccccc3)n2c1`, for which the IC50 in [4] was 31 µg/mL (≈ 89.3 µM); in [5], greater than 50 µg/mL; in experiment [6] it was 4 µg/mL (≈ 11.5 µM); in [7], 9 µg/mL (≈ 25.9 µM); in experiment [2], 1.1 µg/mL (≈ 3.17 µM); in experiment [3], 1.1 µg/mL (≈ 3.17 µM). For the same compound, the CC in [1] was greater than 50 µg/mL. The Selectivity index in [8] is recorded as greater than 45.
For the compound `Cc1ccc(C)n2c(CSCc3ccccc3)cnc12`, the IC50 in experiment [4] was greater than 2 µg/mL; in experiment [5], greater than 2 µg/mL; in experiment [6], greater than 2 µg/mL; in experiment [7], greater than 2 µg/mL; in experiment [2] it was 1.2 µg/mL (≈ 4.25 µM); in experiment [3], greater than 2 µg/mL. Also, in [1], the CC was 3 µg/mL. For the same compound, the Selectivity index in experiment [8] was 2.5.
Turning to `Cc1cccn2c(CSCc3ccccc3)cnc12`, the IC50 was 0.9 µg/mL (≈ 3.35 µM) in [4]; 0.3 µg/mL (≈ 1.12 µM) in experiment [5]; greater than 1 µg/mL in [6]; 0.4 µg/mL (≈ 1.49 µM) in experiment [7]; 0.2 µg/mL (≈ 0.745 µM) in [2]; 0.2 µg/mL (≈ 0.745 µM) in experiment [3]. Also, in experiment [1], the CC stood at 8 µg/mL. In addition, in experiment [8], the Selectivity index worked out at 40.
Take `Cc1ccn2c(CSCc3ccccc3Cl)cnc2c1`: the IC50 in experiment [4] is 1.8 µg/mL (≈ 5.94 µM); in experiment [5], greater than 5 µg/mL; in [6], greater than 5 µg/mL; in experiment [7], greater than 5 µg/mL; in experiment [2], 0.5 µg/mL (≈ 1.65 µM); in experiment [3] it was 0.7 µg/mL (≈ 2.31 µM). The CC in [1] amounted to 18 µg/mL. In addition, in experiment [8], the Selectivity index is on record as 36.
`Cc1ccc2ncc(CSCc3ccccc3)n2c1`: the concentration for half-maximal inhibition (IC50) in [4] was 0.74 µg/mL (≈ 2.76 µM); in experiment [5] it was 6.4 µg/mL (≈ 23.8 µM); in [6], 1.2 µg/mL (≈ 4.47 µM); in experiment [7], 2.58 µg/mL (≈ 9.61 µM); in experiment [2] it was 0.3 µg/mL (≈ 1.12 µM); in experiment [3], 0.5 µg/mL (≈ 1.86 µM). Also, the CC in experiment [1] is 23 µg/mL. Also, the Selectivity index in experiment [8] is listed as 77.
For `Cc1ccn2c(CSCC(F)(F)F)cnc2c1`, the IC50 in experiment [4] was greater than 50 µg/mL; in experiment [9], greater than 50 µg/mL; in experiment [10], greater than 50 µg/mL; in experiment [13] it was greater than 50 µg/mL; in experiment [2] it was 40 µg/mL (≈ 154 µM); in experiment [3], 42 µg/mL (≈ 161 µM). In experiment [11], the CC50 is greater than 50 µg/mL. For the same compound, in [12], the Selectivity index was greater than 1.2.
Regarding `Cc1ccn2c(CSCc3ccccc3)c(C)nc2c1`, the IC50 in [4] was 10.5 µg/mL (≈ 37.2 µM); in experiment [5], greater than 5 µg/mL; in experiment [6], 10 µg/mL (≈ 35.4 µM); in experiment [7], 14.1 µg/mL (≈ 49.9 µM); in experiment [2], 3.4 µg/mL (≈ 12 µM); in experiment [3], 3.5 µg/mL (≈ 12.4 µM). This compound gave a CC in experiment [1] greater than 50 µg/mL. In addition, in [8], the Selectivity index was greater than 15.
Take `Cc1cccn2c(CSCc3ccccc3)c(-c3ccccc3)nc12`: the concentration for half-maximal inhibition (IC50) was greater than 2 µg/mL in experiment [4]; greater than 2 µg/mL in [5]; 2 µg/mL (≈ 5.81 µM) in experiment [6]; greater than 2 µg/mL in [7]; 1.2 µg/mL (≈ 3.48 µM) in experiment [2]; greater than 2 µg/mL in [3]. The same compound returned a CC in experiment [1] of 13 µg/mL. In experiment [8], the Selectivity index was 11.
Take `Cc1nc2ccccn2c1CSCc1ccccc1`: the IC50 worked out at 0.37 µg/mL (≈ 1.38 µM) in experiment [4]; 0.23 µg/mL (≈ 0.857 µM) in experiment [5]; 0.28 µg/mL (≈ 1.04 µM) in experiment [6]; 0.5 µg/mL (≈ 1.86 µM) in [7]; 0.12 µg/mL (≈ 0.447 µM) in experiment [2]; 0.13 µg/mL (≈ 0.484 µM) in experiment [3]. The same compound displayed a CC in experiment [1] of 33 µg/mL. Besides, the Selectivity index in [8] was determined as 275.
For the compound `Nc1nc2c(ncn2COCCO)c(=O)[nH]1` [ACYCLOVIR], the CC in experiment [1] is greater than 100 µg/mL.
As for `FC(F)(F)c1cc(Cl)c2ncc(CSCc3ccccc3)n2c1`, the IC50 in experiment [4] was 6.6 µg/mL (≈ 18.5 µM); in [5], 8.8 µg/mL (≈ 24.7 µM); in experiment [6], 9.8 µg/mL (≈ 27.5 µM); in experiment [7], greater than 5 µg/mL; in experiment [2], greater than 5 µg/mL; in experiment [3], greater than 5 µg/mL. In addition, the CC in experiment [1] was 40 µg/mL. In addition, the Selectivity index in experiment [8] is less than 8.
In the case of `Cc1c(Br)cc(Br)c2ncc(CSCc3ccccc3)n12`, the IC50 is greater than 50 µg/mL in [4]; greater than 50 µg/mL in experiment [5]; greater than 20 µg/mL in experiment [6]; greater than 50 µg/mL in [7]; greater than 50 µg/mL in experiment [2]; greater than 50 µg/mL in [3]. In addition, in experiment [1], the CC is greater than 50 µg/mL.
In the case of `Cc1ccn2c(CSCc3ccccc3)cnc2c1`, the IC50 in [4] amounted to 15 µg/mL (≈ 55.9 µM); in experiment [5], 17 µg/mL (≈ 63.3 µM); in [6] it was 10 µg/mL (≈ 37.3 µM); in [2], 3.5 µg/mL (≈ 13 µM); in experiment [3], 3.5 µg/mL (≈ 13 µM). For the same compound, in [1], the CC stood at 45 µg/mL. The Selectivity index in experiment [8] was determined as 13.

As usually defined, the IC50 is the concentration that inhibits the measured activity by half. A lower IC50 goes with greater potency. A word on the CC50: it is the concentration that lowers cell viability or growth by half.

The record behind these values is ChEMBL document CHEMBL1131427, “Synthesis of imidazo[1,2-a]pyridines as antiviral agents” (J Med Chem, 1998).
